Laboratory results from ChEMBL document CHEMBL3997808 (J Med Chem, 2017).
Converted amounts (≈) assume the structure as drawn.

Assays:
[1] = Drug metabolism in rat hepatocytes assessed as glucuronide metabolite M553 formation at 10 uM measured up to 4 hrs; type: ADME, cell-based, Hepatocyte
Summary of the method: (§1)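 Compound at 10 μM was incubated with hepatocyte suspensions at 1 million cells/mL. Incubation ran at 37°C under 5% CO2:95% O2 for up to 4 h.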

[2] = Tmax in cynomolgus monkey at 1.9 mg/kg, po; type: ADME, organism-based, Macaca fascicularis; details: in vivo
Brain = test: Drug uptake in Han Wistar rat brain at 2 mg/kg, iv administered as 4 hrs infusion; type: ADME, organism-based; details: in vivo
Summary of the method: (§2)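 Rats received a 4 h iv infusion, after which terminal tissue samples were collected. Parent drug concentrations were measured in each tissue and compared with blood levels.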

[3] = Drug metabolism in human hepatocytes assessed as (S)-3-amino-5-methyl-2,3-dihydrobenzo[b][1,4]oxazepin-4(5H)-one formation at 10 uM measured up to 4 hrs; type: ADME, cell-based, Hepatocyte; summary of the method: as §1
Blood = test: Drug uptake in Han Wistar rat blood at 2 mg/kg, iv administered as 4 hrs infusion; type: ADME, organism-based; details: in vivo; summary of the method: as §2
[4] = Fraction unbound in human blood; type: ADME, tissue-based
[5] = Drug metabolism in rat hepatocytes assessed as (S)-5-benzyl-N-(4-oxo-2,3,4,5-tetrahydrobenzo[b][1,4]oxazepin-3-yl)-1H-1,2,4-triazole-3-carboxamide formation at 10 uM measured up to 4 hrs; type: ADME, cell-based, Hepatocyte; summary of the method: as §1
Liver = test: Drug uptake in Han Wistar rat liver at 2 mg/kg, iv administered as 4 hrs infusion; type: ADME, organism-based; details: in vivo; summary of the method: as §2
[6] = Clearance in cynomolgus monkey at 1.2 mg/kg, iv; type: ADME, organism-based, Macaca fascicularis; details: in vivo
[7] = Drug metabolism in rat hepatocytes assessed as glucuronide metabolite M569 formation at 10 uM measured up to 4 hrs; type: ADME, cell-based, Hepatocyte; summary of the method: as §1
[8] = Drug metabolism in cynomolgus monkey hepatocytes assessed as glucuronide metabolite M569 formation at 10 uM measured up to 4 hrs; type: ADME, cell-based, Macaca fascicularis, Hepatocyte; summary of the method: as §1
[9] = Volume of distribution at steady state in cynomolgus monkey at 1.2 mg/kg, iv; type: ADME, organism-based, Macaca fascicularis; details: in vivo, read-out: Vdss
[10] = Drug metabolism in rat hepatocytes assessed as 5-(hydroxy(phenyl)methyl)-N-((S)-5-methyl-4-oxo-2,3,4,5-tetrahydrobenzo[b][1,4]oxazepin-3-yl)-1H-1,2,4-triazole-3-carboxamide formation at 10 uM measured up to 4 hrs; type: ADME, cell-based, Hepatocyte; summary of the method: as §1
[11] = Fraction unbound in cynomolgus monkey blood; type: ADME, tissue-based, Macaca fascicularis
[12] = Solubility of the compound in FaSSIF; type: physicochemical
[13] = Oral bioavailability in cynomolgus monkey at 1.9 mg/kg; type: ADME, organism-based, Macaca fascicularis; details: in vivo
[14] = Drug metabolism in human hepatocytes assessed as glucuronide metabolite M553 formation at 10 uM measured up to 4 hrs; type: ADME, cell-based, Hepatocyte; summary of the method: as §1
[15] = target: T1, Nuclear receptor subfamily 1 group I member 2 (Homo sapiens, UniProt O75469); test: Activation of human PXR; type: ADME
T1 sequence (O75469 whole entry): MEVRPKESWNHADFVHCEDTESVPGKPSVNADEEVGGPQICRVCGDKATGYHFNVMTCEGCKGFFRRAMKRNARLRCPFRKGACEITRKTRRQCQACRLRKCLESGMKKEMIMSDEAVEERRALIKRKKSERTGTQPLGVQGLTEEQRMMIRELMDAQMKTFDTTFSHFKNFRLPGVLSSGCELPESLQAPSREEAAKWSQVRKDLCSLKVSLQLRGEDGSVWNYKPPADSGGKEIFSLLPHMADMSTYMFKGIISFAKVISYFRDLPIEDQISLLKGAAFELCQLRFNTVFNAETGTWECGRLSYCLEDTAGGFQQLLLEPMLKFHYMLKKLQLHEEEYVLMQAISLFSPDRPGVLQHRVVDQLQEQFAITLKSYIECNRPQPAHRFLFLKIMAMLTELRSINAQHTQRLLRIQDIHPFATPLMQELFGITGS

[16] = Drug metabolism in cynomolgus monkey hepatocytes assessed as 5-(hydroxy(phenyl)methyl)-N-((S)-5-methyl-4-oxo-2,3,4,5-tetrahydrobenzo[b][1,4]oxazepin-3-yl)-1H-1,2,4-triazole-3-carboxamide formation at 10 uM measured up to 4 hrs; type: ADME, cell-based, Macaca fascicularis, Hepatocyte; summary of the method: as §1
MDR1 = test: Permeability across dog MDCK cells expressing MDR1; type: ADME, cell-based, Canis lupus familiaris; details: read-out: permeability

For `CN1C(=O)[C@@H](NC(=O)c2nnc(Cc3ccccc3)[nH]2)COc2ccccc21` [GSK2982772], the Drug metabolism [1] was “Metabolite_Detected”, the Tmax [2] was 1.8 h and the Drug uptake (Brain) was 4%. For the same compound, the Drug metabolism [3] was “Metabolite_Detected”, the Drug uptake (Blood) was “Active” and the fraction unbound [4] was 0.074. For the same compound, the Drug metabolism [5] was “Metabolite_Detected”, the Drug uptake (Liver) was “Active” and the clearance [6] was 10 mL/min/kg. The Drug metabolism [7] was “Metabolite_Detected”, the Drug metabolism [8] was “Metabolite_Detected” and the Vd [9] was 2.2 L/kg. For the same compound, the Drug metabolism [10] was “Metabolite_Detected”, the fraction unbound [11] was 0.11 and the solubility [12] was 230 µg/mL (≈ 609 µM). The bioavailability [13] was 86%, the Drug metabolism [14] was “Metabolite_Detected” and the EC50 [15] was 13 µM. The Drug metabolism [16] was “Metabolite_Detected” and the Papp (MDR1) was 21 ×10⁻⁶ cm/s.
